Test results from ChEMBL document CHEMBL1134596, “Synthesis and conformational analysis of fusidic acid side chain derivatives in relation to antibacterial activity” (2001).
≈ marks a conversion by molar mass, not a printed value.

Key:
Type in all cases: functional
[1] = Minimum inhibitory concentration against Streptococcus. species EF 6; conditions: Bacteria
How it was run: (§1)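 Streptococcal MICs were estimated by agar cup diffusion in Mueller Hinton agar supplemented with 5% sheep blood. The agar was seeded at 48 °C with 10^6 CFU/mL from a saline suspension at 0.5 McFarland. Cut holes were filled from six dilutions spanning 0.25–125 µg/mL. After incubation, growth-inhibition zone diameters were read with an electronic caliper.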

[2] = Minimum inhibitory concentration against Saccharomyces cerevisiae ZZ 7
[3] = system: Bacillus cereus; assay: Minimum inhibitory concentration against Bacillus cereus ATCC 10876
How it was run: (§2)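 Agar cup diffusion assay. Colonies from a fresh overnight culture were suspended in saline to 0.5 McFarland (10^8 CFU/mL). Mueller Hinton agar at 48 °C was seeded at 10^6 CFU/mL and poured, and holes were cut in it. Each hole received sample from a six-step dilution series between 0.25 and 125 µg/mL. After incubation, inhibition zone diameters were measured with an electronic caliper to estimate the MIC.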

[4] = system: Candida albicans; assay: Minimum inhibitory concentration against Candida albicans ATCC 10231
[5] = system: Staphylococcus epidermidis; assay: Minimum inhibitory concentration against Staphylococcus epidermidis ATCC 12228; how it was run: as §2
[6] = system: Corynebacterium xerosis; assay: Minimum inhibitory concentration against Corynebacterium xerosis NCTC 9755; how it was run: as §2
[7] = system: Streptococcus thermophilus; assay: Minimum inhibitory concentration against Streptococcus thermophilus EG 5; how it was run: as §1
[8] = system: Staphylococcus aureus; assay: Minimum inhibitory concentration against meticilline resistant Staphylococcus aureus CJ 232
How it was run: (§3)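 MIC by agar cup diffusion. Colonies from fresh overnight culture were suspended in saline to 0.5 McFarland (10^8 CFU/mL), and molten Mueller Hinton agar at 48 °C was seeded at 10^6 CFU/mL and poured. Wells each received 200 µL of one of six dilutions spanning 0.25–125 µg/mL. After incubation, inhibition zone diameters were measured by caliper. Strains came from ATCC or in-house clinical isolates.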

[9] = system: Streptococcus equi subsp. zooepidemicus; assay: Minimum inhibitory concentration against Streptococcus zooepidermidis ED (gr.C); how it was run: as §1
[10] = system: Staphylococcus aureus; assay: Minimum inhibitory concentration against Staphylococcus aureus ATCC 6538P; how it was run: as §2
[11] = system: Streptococcus salivarius; assay: Minimum inhibitory concentration against Streptococcus salivarius EG 7 (gr.A); how it was run: as §1
[12] = system: Staphylococcus aureus; assay: Minimum inhibitory concentration against meticilline and fus resistant Staphylococcus aureus CJ 234; how it was run: as §3
[13] = system: Staphylococcus aureus; assay: Minimum inhibitory concentration against meticilline and rifampicin resistant Staphylococcus aureus CJ 234; how it was run: as §3
[14] = system: Staphylococcus aureus; assay: Minimum inhibitory concentration against Staphylococcus aureus ATCC 29213; how it was run: as §2
[15] = system: Escherichia coli; assay: Minimum inhibitory concentration against Escherichia coli HA 44; how it was run: as §2
[16] = system: Streptococcus pyogenes; assay: Minimum inhibitory concentration against Streptococcus pyogenes EC; how it was run: as §1
[17] = system: Clostridium perfringens; assay: Minimum inhibitory concentration against Clostridium perfringens KT 13; how it was run: as §3
[18] = system: Staphylococcus aureus; assay: Minimum inhibitory concentration against Staphylococcus aureus ATCC 2977; how it was run: as §3
[19] = system: Cutibacterium acnes; assay: Minimum inhibitory concentration against Propionibacterium acnes NCTC 737; how it was run: as §2
[20] = system: Aspergillus niger; assay: Minimum inhibitory concentration against Aspergillus niger ATCC 16404
[21] = system: Enterococcus faecium; assay: Minimum inhibitory concentration against Streptococcus faecium EI 119; how it was run: as §1
[22] = system: Micrococcus luteus; assay: Minimum inhibitory concentration against Micrococcus luteus ATCC 9341; how it was run: as §2

Row | Compound | MIC [1] [µg/mL] | MIC [2] [µg/mL] | MIC [3] [µg/mL] | MIC [4] [µg/mL] | MIC [5] [µg/mL] | MIC [6] [µg/mL] | MIC [7] [µg/mL] | MIC [8] [µg/mL] | MIC [9] [µg/mL] | MIC [10] [µg/mL] | MIC [11] [µg/mL] | MIC [12] [µg/mL] | MIC [13] [µg/mL] | MIC [14] [µg/mL] | MIC [15] [µg/mL] | MIC [16] [µg/mL] | MIC [17] [µg/mL] | MIC [18] [µg/mL] | MIC [19] [µg/mL] | MIC [21] [µg/mL] | further results
1 | CC(=O)O[C@H]1C[C@@]2(C)[C@@H](CC(O)[C@H]3[C@@]4(C)CCC(O)C(C)[C@@H]4CC[C@]32C)/C1=C(\CCC=C(C)C)C(=O)O (some centres not stated) | 4 (≈ 7.74 µM) | 4 (≈ 7.74 µM) | 4 (≈ 7.74 µM) | 16 (≈ 31 µM) | 0.0007 (≈ 0.00135 µM) | 0.01 (≈ 0.0194 µM) | 4 (≈ 7.74 µM) | 0.015 (≈ 0.029 µM) | 16 (≈ 31 µM) | 0.007 (≈ 0.0135 µM) | 4 (≈ 7.74 µM) | > 125 | 0.006 (≈ 0.0116 µM) | 0.007 (≈ 0.0135 µM) | > 125 | 4 (≈ 7.74 µM) | 16 (≈ 31 µM) | 0.006 (≈ 0.0116 µM) | 0.003 (≈ 0.00581 µM) | 0.01 (≈ 0.0194 µM) | MIC [20]: 16 µg/mL (≈ 31 µM); MIC [22]: 1 µg/mL (≈ 1.94 µM)
2 | CC(=O)O[C@H]1C[C@@]2(C)C(CC(O)[C@H]3[C@@]4(C)CCC(O)C(C)C4CC[C@@]32C)[C@@H]1[C@H](CCCC(C)C)C(=O)O (some centres not stated) | > 125 | > 125 | > 125 | > 125 | 3.8 (≈ 7.3 µM) | 4 (≈ 7.68 µM) | > 125 | 4 (≈ 7.68 µM) | > 125 | 4 (≈ 7.68 µM) | > 125 | > 125 | 0.9 (≈ 1.73 µM) | 2 (≈ 3.84 µM) | > 125 | > 125 | > 125 | 4 (≈ 7.68 µM) | 4 (≈ 7.68 µM) | 16 (≈ 30.7 µM) | MIC [20]: 16 µg/mL (≈ 30.7 µM); MIC [22]: > 125 µg/mL
3 | CC(=O)O[C@H]1C[C@@]2(C)C(CC(O)[C@H]3[C@@]4(C)CCC(O)C(C)C4CC[C@@]32C)C1[C@@H](CCC=C(C)C)C(=O)O (some centres not stated) | > 125 | > 125 | > 125 | > 125 | > 125 | > 125 | > 125 | > 125 | > 125 | > 125 | > 125 | > 125 | > 125 | > 125 | > 125 | > 125 | > 125 | > 125 | 4 (≈ 7.71 µM) | > 125 | MIC [22]: > 125 µg/mL
4 | CC(=O)O[C@H]1C[C@@]2(C)C(CC(O)[C@H]3[C@@]4(C)CCC(O)C(C)C4CC[C@]32C)C1[C@H](CCC=C(C)C)C(=O)O (some centres not stated) | 4 (≈ 7.71 µM) | 4 (≈ 7.71 µM) | 1 (≈ 1.93 µM) | 64 (≈ 123 µM) | 0.01 (≈ 0.0193 µM) | 0.03 (≈ 0.0578 µM) | 16 (≈ 30.8 µM) | 0.03 (≈ 0.0578 µM) | 16 (≈ 30.8 µM) | 0.012 (≈ 0.0231 µM) | 4 (≈ 7.71 µM) | > 125 | 0.03 (≈ 0.0578 µM) | 0.01 (≈ 0.0193 µM) | > 125 | 16 (≈ 30.8 µM) | 16 (≈ 30.8 µM) | 0.03 (≈ 0.0578 µM) | 0.03 (≈ 0.0578 µM) | 0.025 (≈ 0.0482 µM) | MIC [20]: 64 µg/mL (≈ 123 µM); MIC [22]: 1 µg/mL (≈ 1.93 µM)
